Assay results reported in ChEMBL document CHEMBL1139366, “Non-peptide macrocyclic histone deacetylase inhibitors” (J Med Chem, 2009).

Legend:
[1] = Cytotoxicity against human primary lung fibroblasts after 72 hrs by trypan blue exclusion assay; format: ADME, cell-based; conditions: Fibroblast
[2] = target: T1, Histone deacetylase 8 (Homo sapiens, UniProt Q9BY41); assay: Inhibition of HDAC8 from human HeLa cells nuclear extract by cell free fluorimetric assay
T1 sequence (Q9BY41 whole entry): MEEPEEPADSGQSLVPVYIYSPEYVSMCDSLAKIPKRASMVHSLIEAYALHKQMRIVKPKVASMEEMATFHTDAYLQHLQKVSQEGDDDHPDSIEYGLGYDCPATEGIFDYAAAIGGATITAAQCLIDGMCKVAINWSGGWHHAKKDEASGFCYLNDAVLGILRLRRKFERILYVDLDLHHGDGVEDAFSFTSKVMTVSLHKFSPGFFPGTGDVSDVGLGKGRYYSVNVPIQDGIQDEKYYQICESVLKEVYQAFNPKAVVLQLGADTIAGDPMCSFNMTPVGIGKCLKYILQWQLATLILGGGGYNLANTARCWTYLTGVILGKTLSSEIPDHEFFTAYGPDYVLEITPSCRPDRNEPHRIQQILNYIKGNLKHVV

[3] = target: Histone deacetylase (HDAC1 and HDAC2) (Homo sapiens, UniProt Q13547+Q92769); assay: Inhibition of HDAC1/2 from human HeLa cells nuclear extract by cell free fluorimetric assay; format: cell-based
[4] = system: HMEC; assay: Cytotoxicity against HMEC after 72 hrs by trypan blue exclusion assay; format: ADME, cell-based; conditions: Homo sapiens
[5] = system: DU-145; assay: Cytotoxicity against human DU145 cells after 72 hrs by trypan blue exclusion assay; format: functional, cell-based; conditions: DU-145, 72 h
Method in brief: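 DU-145 prostate cancer cells kept in recommended complete medium at 37 °C, 5% CO₂, passaged 24 h before dosing. Compounds taken from 10 mM DMSO stocks and diluted in DMSO plus fresh medium, final DMSO 0.1%; control wells got fresh medium only. Viability read by trypan blue staining after 72 h. EC₅₀ = concentration giving 50% loss of viability, from duplicate of four simultaneous experiments.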

[6] = system: NCI-H69; assay: Cytotoxicity against human NCI-H69 cells after 72 hrs by trypan blue exclusion assay; format: functional, cell-based; conditions: NCI-H69, 72 h
[7] = system: SK-MES-1; assay: Cytotoxicity against human SKMES1 cells after 72 hrs by trypan blue exclusion assay; format: functional, cell-based; conditions: SK-MES-1, 72 h
[8] = target: T2, Protein deacetylase HDAC6 (Homo sapiens, UniProt Q9UBN7); assay: Inhibition of HDAC6 from human HeLa cells nuclear extract by cell free fluorimetric assay
T2 sequence (Q9UBN7 whole entry): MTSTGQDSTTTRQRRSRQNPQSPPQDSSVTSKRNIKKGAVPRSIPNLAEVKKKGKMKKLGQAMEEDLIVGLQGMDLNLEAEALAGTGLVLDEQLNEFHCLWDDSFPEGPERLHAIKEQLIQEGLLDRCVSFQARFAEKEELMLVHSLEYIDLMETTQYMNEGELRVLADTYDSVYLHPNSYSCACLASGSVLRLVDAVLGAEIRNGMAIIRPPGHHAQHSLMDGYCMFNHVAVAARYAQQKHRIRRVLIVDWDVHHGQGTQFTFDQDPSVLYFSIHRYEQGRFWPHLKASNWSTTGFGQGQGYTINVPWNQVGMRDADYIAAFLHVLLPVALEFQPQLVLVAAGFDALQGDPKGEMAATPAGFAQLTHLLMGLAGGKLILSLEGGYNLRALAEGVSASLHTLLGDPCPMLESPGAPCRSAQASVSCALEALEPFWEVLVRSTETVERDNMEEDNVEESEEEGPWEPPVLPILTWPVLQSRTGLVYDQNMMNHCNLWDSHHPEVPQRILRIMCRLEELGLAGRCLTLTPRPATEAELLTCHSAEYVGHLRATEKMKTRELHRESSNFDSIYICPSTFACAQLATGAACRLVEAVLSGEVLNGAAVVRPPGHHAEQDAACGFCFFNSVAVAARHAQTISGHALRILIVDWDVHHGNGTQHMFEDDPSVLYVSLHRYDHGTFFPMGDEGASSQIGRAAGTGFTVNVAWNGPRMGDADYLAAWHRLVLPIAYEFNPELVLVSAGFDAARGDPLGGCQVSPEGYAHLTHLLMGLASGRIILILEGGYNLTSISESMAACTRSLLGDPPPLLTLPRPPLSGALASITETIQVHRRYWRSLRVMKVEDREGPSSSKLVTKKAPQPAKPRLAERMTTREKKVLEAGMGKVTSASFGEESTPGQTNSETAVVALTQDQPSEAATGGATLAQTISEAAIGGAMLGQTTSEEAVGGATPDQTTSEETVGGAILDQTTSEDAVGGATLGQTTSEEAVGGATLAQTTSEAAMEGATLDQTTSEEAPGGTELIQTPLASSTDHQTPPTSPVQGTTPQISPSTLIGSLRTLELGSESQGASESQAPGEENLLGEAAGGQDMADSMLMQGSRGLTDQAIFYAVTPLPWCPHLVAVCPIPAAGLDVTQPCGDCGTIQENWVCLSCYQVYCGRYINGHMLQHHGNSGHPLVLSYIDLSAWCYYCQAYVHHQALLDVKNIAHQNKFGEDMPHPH

| SMILES | IC50 [2] | IC50 [3] | IC50 [8] | EC50 [1] | EC50 [4] | EC50 [5] | EC50 [6] | EC50 [7] |
| --- | --- | --- | --- | --- | --- | --- | --- | --- |
| CC[C@H]1OC(=O)[C@H](C)[C@@H](O[C@H]2C[C@@](C)(OC)[C@@H](O)[C@H](C)O2)[C@H](C)[C@@H](O[C@@H]2O[C@H](C)C[C@H](N(C)Cc3ccc(-c4cn(CCCCCCCC(=O)NO)nn4)cc3)[C@H]2O)[C@](C)(O)C[C@@H](C)CN(C)[C@H](C)[C@@H](O)[C@]1(C)O | 7130 nM | 58.9 nM |  | > 10000 nM | > 10000 nM | 5890 nM | 4560 nM | 4890 nM |
| CC[C@H]1OC(=O)[C@H](C)[C@@H](O[C@H]2C[C@@](C)(OC)[C@@H](O)[C@H](C)O2)[C@H](C)[C@@H](O[C@@H]2O[C@H](C)C[C@H](N(C)Cc3ccc(-c4cn(CCCCCCC(=O)NO)nn4)cc3)[C@H]2O)[C@](C)(OC)C[C@@H](C)C(=O)[C@H](C)[C@@H](O)[C@]1(C)O |  | 4.1 nM | 89.3 nM | > 10000 nM | > 10000 nM | 1120 nM | 1450 nM | 1330 nM |
| CC[C@H]1OC(=O)[C@H](C)[C@@H](O)[C@H](C)[C@@H](O[C@@H]2O[C@H](C)C[C@H](N(C)Cc3ccc(-c4cn(CCCCCCC(=O)NO)nn4)cc3)[C@H]2O)[C@](C)(OC)C[C@@H](C)C(=O)[C@H](C)[C@@H](O)[C@]1(C)O |  | 1.9 nM | 148 nM | > 10000 nM | > 10000 nM | 1050 nM | 1490 nM | 1280 nM |
| CC[C@H]1OC(=O)[C@H](C)[C@@H](O[C@H]2C[C@@](C)(OC)[C@@H](O)[C@H](C)O2)[C@H](C)[C@@H](O[C@@H]2O[C@H](C)C[C@H](N(C)Cc3ccc(-c4cn(CCCCCCCCC(=O)NO)nn4)cc3)[C@H]2O)[C@](C)(O)C[C@@H](C)CN(C)[C@H](C)[C@@H](O)[C@]1(C)O | 11100 nM | 145.5 nM |  | > 10000 nM | > 10000 nM | > 10000 nM | 8450 nM | 7540 nM |

Continued, in another order:

| IC50 [2] | IC50 [3] | IC50 [8] | SMILES | EC50 [1] | EC50 [4] | EC50 [5] | EC50 [6] | EC50 [7] |
| --- | --- | --- | --- | --- | --- | --- | --- | --- |
| 4730 nM | 91.6 nM |  | CC[C@H]1OC(=O)[C@H](C)[C@@H](O[C@H]2C[C@@](C)(OC)[C@@H](O)[C@H](C)O2)[C@H](C)[C@@H](O[C@@H]2O[C@H](C)C[C@H](N(C)Cc3ccc(-c4cn(CCCCCC(=O)NO)nn4)cc3)[C@H]2O)[C@](C)(O)C[C@@H](C)CN(C)[C@H](C)[C@@H](O)[C@]1(C)O | > 10000 nM | > 10000 nM | 1450 nM | 1920 nM | 1790 nM |
| 3740 nM | 88.8 nM |  | CC[C@H]1OC(=O)[C@H](C)[C@@H](O)[C@H](C)[C@@H](O[C@@H]2O[C@H](C)C[C@H](N(C)Cc3ccc(-c4cn(CCCCCC(=O)NO)nn4)cc3)[C@H]2O)[C@](C)(O)C[C@@H](C)CN(C)[C@H](C)[C@@H](O)[C@]1(C)O | > 10000 nM | > 10000 nM | 1240 nM | 1770 nM | 1680 nM |
| 1020 nM | 10.6 nM | 117 nM | CC[C@H]1OC(=O)[C@H](C)[C@@H](O)[C@H](C)[C@@H](O[C@@H]2O[C@H](C)C[C@H](N(C)Cc3ccc(-c4cn(CCCCCCC(=O)NO)nn4)cc3)[C@H]2O)[C@](C)(O)C[C@@H](C)CN(C)[C@H](C)[C@@H](O)[C@]1(C)O | > 10000 nM | > 10000 nM | 1970 nM | 3010 nM | 2560 nM |
| 994 nM | 13.9 nM | 78 nM | CC[C@H]1OC(=O)[C@H](C)[C@@H](O[C@H]2C[C@@](C)(OC)[C@@H](O)[C@H](C)O2)[C@H](C)[C@@H](O[C@@H]2O[C@H](C)C[C@H](N(C)Cc3ccc(-c4cn(CCCCCCC(=O)NO)nn4)cc3)[C@H]2O)[C@](C)(O)C[C@@H](C)CN(C)[C@H](C)[C@@H](O)[C@]1(C)O | > 10000 nM | > 10000 nM | 1880 nM | 3450 nM | 2330 nM |
| 6780 nM | 72.4 nM |  | CC[C@H]1OC(=O)[C@H](C)[C@@H](O)[C@H](C)[C@@H](O[C@@H]2O[C@H](C)C[C@H](N(C)Cc3ccc(-c4cn(CCCCCCCC(=O)NO)nn4)cc3)[C@H]2O)[C@](C)(O)C[C@@H](C)CN(C)[C@H](C)[C@@H](O)[C@]1(C)O | > 10000 nM | > 10000 nM | 5680 nM | 3990 nM | 4670 nM |
